The source of these data is ChEMBL document CHEMBL1212734, “In vitro pharmacodynamics of levofloxacin and other aerosolized antibiotics under multiple conditions relevant to chronic pulmonary infection in cystic fibrosis” (2010).

Holding throughout (type): functional
In assay [1] the test system is Pseudomonas aeruginosa. Kind of assay: Antibacterial activity against Pseudomonas aeruginosa by broth dilution method. Put shortly:
(§1)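 Broth microdilution MIC per CLSI reference method; twofold serial dilutions in cation-adjusted Mueller-Hinton broth. […] Endpoint read by OD600 and confirmed visually.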
Background: Broth dilution looks for growth in wells or tubes with falling amounts of substance.

Assay [2] deals with Burkholderia cepacia. Kind of assay: Antibacterial activity against Burkholderia cepacia clinical isolates by broth dilution method.
The subject of assay [3] is Stenotrophomonas maltophilia. Kind of assay: Antibacterial activity against Stenotrophomonas maltophilia by broth dilution method.
Assay [4] concerns Achromobacter xylosoxidans. Kind of assay: Antibacterial activity against Alcaligenes xylosoxidans by broth dilution method.
The subject of assay [5] is Staphylococcus aureus. Kind of assay: Antibacterial activity against methicillin-resistant Staphylococcus aureus by broth dilution method. Put shortly: as §1
In assay [6] the test system is Staphylococcus aureus. Kind of assay: Antibacterial activity against methicillin-sensitive Staphylococcus aureus by broth dilution method.
The test system of assay [7] is Pseudomonas aeruginosa. Kind of assay: Antibacterial activity against Pseudomonas aeruginosa PA1054 assessed as inhibition of biofilm formation by microtiter plate reader assay. Put shortly: (§2)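 Biofilms of cystic fibrosis P. aeruginosa isolates were grown and tested by a previously described method. The endpoint was the biofilm inhibitory concentration, the drug level that prevents biofilm cell growth, compared against planktonic broth-microdilution MICs.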

The test system of assay [8] is Pseudomonas aeruginosa. Kind of assay: Antibacterial activity against Pseudomonas aeruginosa PA1042 assessed as inhibition of biofilm formation by microtiter plate reader assay. The essentials: as §2
The test system of assay [9] is Pseudomonas aeruginosa. Kind of assay: Antibacterial activity against Pseudomonas aeruginosa PA5063 assessed as inhibition of biofilm formation by microtiter plate reader assay. The essentials:
as §2

The subject of assay [10] is Pseudomonas aeruginosa. Kind of assay: Antibacterial activity against Pseudomonas aeruginosa PA1054 by broth dilution method. Put shortly: as §1
For assay [11], the system named is Pseudomonas aeruginosa. Kind of assay: Antibacterial activity against Pseudomonas aeruginosa PA1042 by broth dilution method. The essentials: as §1
Assay [12] relates to Pseudomonas aeruginosa. Kind of assay: Antibacterial activity against Pseudomonas aeruginosa PA5063 by broth dilution method. The essentials:
as §1

For assay [13], the system named is Pseudomonas aeruginosa. Kind of assay: Antibacterial activity against Pseudomonas aeruginosa ATCC 27853 by broth dilution method. Put shortly:
as §1

Assay [14] has as its system Pseudomonas aeruginosa. Kind of assay: Antibacterial activity against Pseudomonas aeruginosa PA5043 by broth dilution method. Put shortly: as §1
For assay [15], the system named is Pseudomonas aeruginosa. Kind of assay: Antibacterial activity against Pseudomonas aeruginosa PA5043 assessed as inhibition of biofilm formation by microtiter plate reader assay. Put shortly:
as §2

The subject of assay [16] is Pseudomonas aeruginosa. Kind of assay: Antibacterial activity against Pseudomonas aeruginosa ATCC 27853 assessed as inhibition of biofilm formation by microtiter plate reader assay.

In brackets after ≈: the same amount, converted by molar mass. Some results are limits rather than exact numbers.

Take `NCC[C@H](O)C(=O)N[C@@H]1C[C@H](N)[C@@H](O[C@H]2O[C@H](CN)[C@@H](O)[C@H](O)[C@H]2O)[C@H](O)[C@H]1O[C@H]1O[C@H](CO)[C@@H](O)[C@H](N)[C@H]1O` [AMIKACIN]: the MIC50 (as a rule, an inhibitory concentration at the 50% level, which refers to growth in some studies and to a panel of isolates in others) in [1] was 16 µg/mL (≈ 27.3 µM); in assay [2], 128 µg/mL (≈ 219 µM); in assay [3] it was 128 µg/mL (≈ 219 µM); in assay [4], more than 128 µg/mL; in [5], 8 µg/mL (≈ 13.7 µM); in assay [6], 1 µg/mL (≈ 1.71 µM). Moreover, the MIC90 (usually an inhibitory concentration at the 90% level, which refers to growth in some studies and to a panel of isolates in others) in assay [1] is more than 128 µg/mL; in [2] it was more than 128 µg/mL; in assay [3], more than 128 µg/mL; in assay [4], more than 128 µg/mL; in [5], 16 µg/mL (≈ 27.3 µM); in assay [6] it was 4 µg/mL (≈ 6.83 µM). Also, the BBC in [7] stood at 4 µg/mL; in assay [8], 8 µg/mL; in [9] it was 16 µg/mL; in assay [15], 64 µg/mL; in assay [16] it was 8 µg/mL. The MIC in assay [7] (Pseudomonas aeruginosa, PA1054) was 1 µg/mL (≈ 1.71 µM); in assay [10], 1 µg/mL (≈ 1.71 µM); in assay [11] it was 4 µg/mL (≈ 6.83 µM); in assay [12], 2 µg/mL (≈ 3.42 µM); in [13] it was 2 µg/mL (≈ 3.42 µM); in assay [14], 64 µg/mL (≈ 109 µM).
On to `O=C(O)c1cn(C2CC2)c2cc(N3CCNCC3)c(F)cc2c1=O` [CIPROFLOXACIN], for which the MIC50 in assay [1] was determined as 1 µg/mL (≈ 3.02 µM); in assay [3], 4 µg/mL (≈ 12.1 µM); in assay [4], 4 µg/mL (≈ 12.1 µM); in [5], 16 µg/mL (≈ 48.3 µM); in assay [6], 0.125 µg/mL (≈ 0.377 µM). For the same compound, the MIC90 is 8 µg/mL (≈ 24.1 µM) in [1]; 16 µg/mL (≈ 48.3 µM) in assay [3]; 16 µg/mL (≈ 48.3 µM) in assay [4]; more than 32 µg/mL in [5]; 0.5 µg/mL (≈ 1.51 µM) in assay [6].
